According to PMC5508980 (Molecular nutrition & food research, 2017):

Key:
[1] = biological target: recombinant HDAC4 (Homo sapiens, UniProt P56524); experiment: Recombinant HDAC activity assay; type: biochemical; conditions: 2 h, read-out: % HDAC activity, Class IIa HDACs, 4
[2] = biological target: T1, recombinant HDAC6 (Homo sapiens, UniProt Q9UBN7); experiment: Recombinant HDAC activity assay; type: biochemical; conditions: 2 h, read-out: % HDAC activity, Class IIb HDACs, 6
T1 sequence (Q9UBN7 1-1215): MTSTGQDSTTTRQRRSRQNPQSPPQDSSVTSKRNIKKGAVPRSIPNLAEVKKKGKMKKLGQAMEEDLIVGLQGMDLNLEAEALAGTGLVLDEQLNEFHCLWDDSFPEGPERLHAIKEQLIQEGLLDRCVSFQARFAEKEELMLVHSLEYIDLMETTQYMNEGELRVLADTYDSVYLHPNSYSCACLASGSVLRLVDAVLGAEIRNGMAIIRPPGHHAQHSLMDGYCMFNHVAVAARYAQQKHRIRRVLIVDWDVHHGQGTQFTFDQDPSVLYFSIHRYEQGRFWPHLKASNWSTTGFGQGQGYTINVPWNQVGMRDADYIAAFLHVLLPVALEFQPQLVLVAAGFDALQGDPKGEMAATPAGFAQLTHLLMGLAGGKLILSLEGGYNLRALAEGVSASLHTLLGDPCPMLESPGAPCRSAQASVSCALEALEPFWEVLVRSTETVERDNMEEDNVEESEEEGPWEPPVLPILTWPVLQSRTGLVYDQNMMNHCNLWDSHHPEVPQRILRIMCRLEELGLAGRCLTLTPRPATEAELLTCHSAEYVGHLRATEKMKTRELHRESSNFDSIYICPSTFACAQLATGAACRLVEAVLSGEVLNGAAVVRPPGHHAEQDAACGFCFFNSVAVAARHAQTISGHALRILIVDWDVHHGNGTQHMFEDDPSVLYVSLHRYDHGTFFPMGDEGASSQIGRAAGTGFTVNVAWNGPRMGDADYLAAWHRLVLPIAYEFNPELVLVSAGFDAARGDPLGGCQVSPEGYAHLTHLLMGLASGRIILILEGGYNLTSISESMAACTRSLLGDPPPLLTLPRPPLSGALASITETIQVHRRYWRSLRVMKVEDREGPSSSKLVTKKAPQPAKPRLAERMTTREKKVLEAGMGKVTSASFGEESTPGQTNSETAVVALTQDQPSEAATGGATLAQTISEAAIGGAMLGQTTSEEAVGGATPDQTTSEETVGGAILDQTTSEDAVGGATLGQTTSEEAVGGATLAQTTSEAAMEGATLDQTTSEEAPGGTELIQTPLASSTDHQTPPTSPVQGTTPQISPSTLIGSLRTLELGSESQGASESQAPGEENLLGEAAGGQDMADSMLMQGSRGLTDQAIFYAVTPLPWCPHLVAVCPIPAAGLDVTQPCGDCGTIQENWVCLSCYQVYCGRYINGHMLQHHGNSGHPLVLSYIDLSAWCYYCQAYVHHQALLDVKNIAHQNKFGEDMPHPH

[3] = test system: HDAC activity in bovine cardiac tissue; experiment: Natural product library screen with class-selective HDAC substrates; type: biochemical; conditions: 2 hours treatment
Procedure, shortened: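 The screen covered 131 natural compounds against bovine cardiac tissue lysate at 30 µg protein/well in PBS (pH 7.4 lysis buffer with Triton X-100 and NaCl). Test compound for 2 h, then separate class I, IIa or IIb fluorogenic acyl-lysine-AMC substrates for 2 h at 37 °C. Developer (Triton X-100, 3 µM TSA, 0.75 mg/ml trypsin) for 20 min; fluorescence read at 360/460 nm.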

[4] = biological target: recombinant HDAC5 (Homo sapiens, UniProt Q9UQL6); experiment: Recombinant HDAC activity assay; type: biochemical; conditions: 2 h, read-out: % HDAC activity, Class IIa HDACs, 5
Chain of recombinant HDAC5 (Q9UQL6 whole entry): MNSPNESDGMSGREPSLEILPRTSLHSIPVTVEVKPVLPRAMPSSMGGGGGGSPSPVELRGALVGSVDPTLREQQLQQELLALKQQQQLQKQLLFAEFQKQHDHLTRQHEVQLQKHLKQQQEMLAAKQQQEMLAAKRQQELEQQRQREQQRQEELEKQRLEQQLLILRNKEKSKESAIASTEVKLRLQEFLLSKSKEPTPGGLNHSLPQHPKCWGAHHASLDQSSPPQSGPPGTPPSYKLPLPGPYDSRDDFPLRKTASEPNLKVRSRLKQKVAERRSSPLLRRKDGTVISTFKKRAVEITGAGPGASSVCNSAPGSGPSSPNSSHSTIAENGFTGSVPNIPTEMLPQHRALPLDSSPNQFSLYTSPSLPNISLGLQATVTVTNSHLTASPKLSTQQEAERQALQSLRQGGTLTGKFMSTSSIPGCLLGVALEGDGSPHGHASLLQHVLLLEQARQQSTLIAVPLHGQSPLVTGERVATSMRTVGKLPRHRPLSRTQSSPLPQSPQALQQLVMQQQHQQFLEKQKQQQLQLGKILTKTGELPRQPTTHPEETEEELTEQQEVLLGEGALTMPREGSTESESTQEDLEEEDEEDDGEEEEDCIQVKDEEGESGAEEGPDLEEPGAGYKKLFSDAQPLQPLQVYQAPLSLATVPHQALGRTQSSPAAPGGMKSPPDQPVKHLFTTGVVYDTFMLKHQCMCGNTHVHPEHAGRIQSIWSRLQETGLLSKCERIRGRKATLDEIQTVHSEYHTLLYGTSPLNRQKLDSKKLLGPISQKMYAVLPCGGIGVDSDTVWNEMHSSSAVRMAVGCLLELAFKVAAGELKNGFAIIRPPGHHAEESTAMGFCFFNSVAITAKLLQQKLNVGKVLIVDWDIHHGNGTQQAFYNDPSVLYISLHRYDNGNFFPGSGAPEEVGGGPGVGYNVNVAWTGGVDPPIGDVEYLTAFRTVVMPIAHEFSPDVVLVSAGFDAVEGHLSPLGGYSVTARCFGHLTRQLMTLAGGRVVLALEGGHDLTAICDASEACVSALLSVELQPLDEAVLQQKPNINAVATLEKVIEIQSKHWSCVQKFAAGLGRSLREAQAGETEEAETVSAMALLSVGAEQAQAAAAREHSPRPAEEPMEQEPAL

[5] = biological target: recombinant HDAC1 (Homo sapiens, UniProt Q13547); experiment: Recombinant HDAC activity assay; type: biochemical; conditions: 2 h, read-out: % HDAC activity, Class I HDACs, 1
Chain of recombinant HDAC1 (Q13547 whole entry): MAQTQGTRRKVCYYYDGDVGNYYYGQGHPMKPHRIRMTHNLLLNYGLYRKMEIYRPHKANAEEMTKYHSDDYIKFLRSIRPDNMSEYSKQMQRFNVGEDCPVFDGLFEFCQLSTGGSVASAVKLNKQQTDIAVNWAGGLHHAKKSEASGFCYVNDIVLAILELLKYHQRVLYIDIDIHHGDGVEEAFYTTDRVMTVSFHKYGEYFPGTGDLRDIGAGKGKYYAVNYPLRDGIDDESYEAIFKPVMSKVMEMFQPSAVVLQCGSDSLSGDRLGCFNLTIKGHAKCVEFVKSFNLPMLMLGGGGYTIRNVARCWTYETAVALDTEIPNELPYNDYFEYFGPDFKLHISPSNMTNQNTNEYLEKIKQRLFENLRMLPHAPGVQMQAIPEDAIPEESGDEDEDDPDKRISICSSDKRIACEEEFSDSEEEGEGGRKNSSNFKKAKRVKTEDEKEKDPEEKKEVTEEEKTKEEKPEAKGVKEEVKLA

[6] = biological target: T2, recombinant HDAC7 (Homo sapiens, UniProt Q8WUI4); experiment: Recombinant HDAC activity assay; type: biochemical; conditions: 2 h, read-out: % HDAC activity, Class IIa HDACs, 7
T2 sequence (Q8WUI4 1-952): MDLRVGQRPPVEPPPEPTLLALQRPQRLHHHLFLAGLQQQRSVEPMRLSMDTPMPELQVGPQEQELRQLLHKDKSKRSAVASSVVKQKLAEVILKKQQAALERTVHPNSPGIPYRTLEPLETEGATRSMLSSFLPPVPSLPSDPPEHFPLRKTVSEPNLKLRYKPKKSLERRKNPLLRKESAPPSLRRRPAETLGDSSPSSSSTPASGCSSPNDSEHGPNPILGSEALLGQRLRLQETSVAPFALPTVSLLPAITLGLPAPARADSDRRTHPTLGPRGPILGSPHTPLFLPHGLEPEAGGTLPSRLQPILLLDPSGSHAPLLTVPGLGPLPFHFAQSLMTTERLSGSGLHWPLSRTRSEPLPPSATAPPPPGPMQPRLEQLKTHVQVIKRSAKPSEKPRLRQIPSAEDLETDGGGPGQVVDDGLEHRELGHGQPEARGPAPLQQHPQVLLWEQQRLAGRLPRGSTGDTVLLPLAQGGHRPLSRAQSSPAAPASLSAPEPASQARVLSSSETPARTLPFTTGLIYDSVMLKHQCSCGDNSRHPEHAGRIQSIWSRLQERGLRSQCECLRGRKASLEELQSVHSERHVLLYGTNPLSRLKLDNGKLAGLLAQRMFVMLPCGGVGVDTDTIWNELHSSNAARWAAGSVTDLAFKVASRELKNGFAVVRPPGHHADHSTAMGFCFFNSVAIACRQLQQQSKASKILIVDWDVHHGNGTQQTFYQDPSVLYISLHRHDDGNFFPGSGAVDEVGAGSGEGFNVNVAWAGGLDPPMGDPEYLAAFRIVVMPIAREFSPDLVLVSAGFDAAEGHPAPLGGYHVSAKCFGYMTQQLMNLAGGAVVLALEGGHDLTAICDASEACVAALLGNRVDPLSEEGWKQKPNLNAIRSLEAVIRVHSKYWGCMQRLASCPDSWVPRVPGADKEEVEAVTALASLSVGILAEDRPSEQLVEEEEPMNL

[7] = biological target: recombinant HDAC3 (Homo sapiens, UniProt O15379); experiment: Recombinant HDAC activity assay; type: biochemical; conditions: 2 h, read-out: % HDAC activity, Class I HDACs, 3
Chain of recombinant HDAC3 (O15379 whole entry): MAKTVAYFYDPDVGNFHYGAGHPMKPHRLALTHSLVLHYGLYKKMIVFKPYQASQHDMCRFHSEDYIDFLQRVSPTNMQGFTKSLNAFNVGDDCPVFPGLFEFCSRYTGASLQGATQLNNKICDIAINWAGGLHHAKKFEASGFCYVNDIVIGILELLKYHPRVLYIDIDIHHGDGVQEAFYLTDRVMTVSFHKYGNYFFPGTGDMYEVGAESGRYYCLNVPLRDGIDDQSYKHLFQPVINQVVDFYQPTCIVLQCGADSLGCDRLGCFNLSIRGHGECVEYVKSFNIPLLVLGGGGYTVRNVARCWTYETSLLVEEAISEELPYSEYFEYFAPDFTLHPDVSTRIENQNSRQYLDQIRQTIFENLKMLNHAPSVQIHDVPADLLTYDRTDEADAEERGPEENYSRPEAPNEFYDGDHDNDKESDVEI
Chain of recombinant HDAC3 (Q9Y618 395-489 partner limits assumed): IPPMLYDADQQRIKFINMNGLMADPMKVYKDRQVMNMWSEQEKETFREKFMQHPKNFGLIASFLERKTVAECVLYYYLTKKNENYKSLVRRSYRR

[8] = test system: H9c2 cells; experiment: Acetyl-H3K9/14 immunoblot of whole cell extract; type: cell-based, rat; conditions: H9c2 myocytes, 50 µM, 2 hours
Procedure, shortened: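 H9c2 cells were grown in DMEM with 10% FBS and treated at 90% confluence for 2 h with test compound or DMSO, with TSA as positive control. Washed in ice-cold PBS, lysed in PBS pH 7.4 with 0.5% Triton X-100 and 300 mM NaCl plus inhibitors, sonicated and clarified. SDS-PAGE, nitrocellulose, acetyl-H3K9/14 and total H3 antibodies, chemiluminescence; densitometry; ANOVA with Tukey.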

Chain of recombinant HDAC4 (P56524 whole entry): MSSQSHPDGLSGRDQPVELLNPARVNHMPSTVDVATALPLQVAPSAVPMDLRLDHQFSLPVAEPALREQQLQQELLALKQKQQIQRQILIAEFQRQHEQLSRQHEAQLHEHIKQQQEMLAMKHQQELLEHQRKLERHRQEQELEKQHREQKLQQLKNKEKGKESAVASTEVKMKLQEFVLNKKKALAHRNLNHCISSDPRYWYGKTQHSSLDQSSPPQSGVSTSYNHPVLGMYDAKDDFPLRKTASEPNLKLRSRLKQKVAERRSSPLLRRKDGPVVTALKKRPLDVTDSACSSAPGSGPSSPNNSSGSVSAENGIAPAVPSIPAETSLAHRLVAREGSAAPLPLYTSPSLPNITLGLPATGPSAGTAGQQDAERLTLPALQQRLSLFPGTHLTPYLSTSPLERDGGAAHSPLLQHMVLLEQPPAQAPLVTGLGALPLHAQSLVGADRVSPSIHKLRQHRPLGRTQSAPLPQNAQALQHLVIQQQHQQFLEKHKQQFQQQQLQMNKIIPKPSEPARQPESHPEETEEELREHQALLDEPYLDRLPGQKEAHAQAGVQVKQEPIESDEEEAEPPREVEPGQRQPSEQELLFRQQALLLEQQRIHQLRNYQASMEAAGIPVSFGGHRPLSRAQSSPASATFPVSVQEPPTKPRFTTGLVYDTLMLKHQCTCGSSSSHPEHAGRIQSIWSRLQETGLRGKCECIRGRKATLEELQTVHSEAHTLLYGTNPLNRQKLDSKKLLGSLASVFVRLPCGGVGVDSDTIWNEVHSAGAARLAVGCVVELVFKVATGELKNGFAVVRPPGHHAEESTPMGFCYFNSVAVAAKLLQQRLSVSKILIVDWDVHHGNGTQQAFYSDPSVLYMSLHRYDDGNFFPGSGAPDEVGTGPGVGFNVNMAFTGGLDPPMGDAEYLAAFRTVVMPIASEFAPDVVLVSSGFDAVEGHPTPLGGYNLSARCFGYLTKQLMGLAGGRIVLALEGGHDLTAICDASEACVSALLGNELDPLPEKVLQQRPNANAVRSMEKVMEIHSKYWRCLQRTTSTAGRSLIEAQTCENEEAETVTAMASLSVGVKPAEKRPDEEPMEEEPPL

remaining activity at 50 µM [1]: 92.8%
remaining activity at 50 µM [2]: 38.8%
remaining activity at 50 µM [4]: 31.4%
remaining activity at 50 µM [5]: 35.8%
remaining activity at 50 µM [6]: 53.1%
remaining activity at 50 µM [7]: 35.1%
SMILES: Cc1cc(O)c2c(c1)C(=O)c1cc(O)cc(O)c1C2=O [Emodin]
catalytic HDAC activity across class I, IIa and IIb substrates, effect in words [3]: dose-dependent pan-HDAC inhibition
acetylation of histone 3 on lysine 9/14 (Ac-H3 K9/14) via immunoblot [8]: increased
